Screens deposited in PubChem by several laboratories.
In the library only some 5.7% were active in any assay of this set; here they are far more common.
Mdm2-MdmX inh: disrupts the human Mdm2-MdmX interaction. SaOS-2 split-luciferase Mdm2/MdmX complementation, luminescence. O15151+Q00987. inhibition, % at 8 µM. AID 485346. 3% of 330,000 active;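 active = inhibition of at least 50% at 8 µM in the primary screen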
Target sequence (O15151 whole entry, looked up): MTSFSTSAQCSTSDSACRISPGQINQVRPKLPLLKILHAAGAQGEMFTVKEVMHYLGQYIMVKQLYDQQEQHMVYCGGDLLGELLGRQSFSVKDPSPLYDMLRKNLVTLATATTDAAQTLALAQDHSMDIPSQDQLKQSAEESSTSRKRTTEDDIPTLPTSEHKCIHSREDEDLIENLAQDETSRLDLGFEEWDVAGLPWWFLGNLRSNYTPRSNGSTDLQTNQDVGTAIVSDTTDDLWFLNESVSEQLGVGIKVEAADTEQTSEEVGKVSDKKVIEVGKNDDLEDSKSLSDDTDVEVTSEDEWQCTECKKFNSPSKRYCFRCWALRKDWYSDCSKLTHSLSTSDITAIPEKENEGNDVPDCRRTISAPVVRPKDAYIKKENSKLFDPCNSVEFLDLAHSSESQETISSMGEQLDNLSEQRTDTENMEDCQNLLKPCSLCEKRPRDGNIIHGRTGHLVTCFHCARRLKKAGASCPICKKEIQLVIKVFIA
Target sequence (Q00987 whole entry, looked up): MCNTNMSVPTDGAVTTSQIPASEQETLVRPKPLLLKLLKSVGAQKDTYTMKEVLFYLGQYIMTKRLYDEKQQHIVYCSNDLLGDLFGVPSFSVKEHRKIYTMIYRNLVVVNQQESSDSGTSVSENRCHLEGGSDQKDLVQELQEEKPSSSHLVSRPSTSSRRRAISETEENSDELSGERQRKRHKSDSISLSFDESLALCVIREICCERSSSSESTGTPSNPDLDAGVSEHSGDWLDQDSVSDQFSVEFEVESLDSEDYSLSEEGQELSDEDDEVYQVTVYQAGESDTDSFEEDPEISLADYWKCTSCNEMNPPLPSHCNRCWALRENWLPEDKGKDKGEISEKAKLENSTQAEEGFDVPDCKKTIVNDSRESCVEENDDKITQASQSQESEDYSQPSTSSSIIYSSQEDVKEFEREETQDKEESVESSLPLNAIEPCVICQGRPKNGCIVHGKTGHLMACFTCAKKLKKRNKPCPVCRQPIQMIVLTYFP
SKKanGAS inh: blocks kanamycin growth of S. pyogenes SKKanGAS strain. inhibition, % at 7.5 µM. 1.3% of 300,000 active. BacTiter-Glo, 6 h;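 active = mean replicate score, as percent of positive control median, at least 50; inconclusive = mean below 50 but one replicate at or above 50; inactive = mean and every replicate below 50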;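 note: strain carries kanamycin resistance gene driven by streptokinase promoter and grows in 40 µg/ml kanamycin; loss of luminescence reflects streptokinase promoter inhibition or plain growth inhibition; 0% = median of DMSO wells and 100% = positive control at its reference dose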
Beta apoptosis: beta cell apoptosis inhibition. protection from apoptosis, % (test concentration not listed). 0.8% of 300,000 active. INS-1E cytokine-induced death, ATP luminescence, 48 h; percent of positive-control rescue, neutral wells zero;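 active = Every replicate reaches about 75%, or at least half do and their mean reaches it too, limit read from the data; inconclusive = At least half of replicates reach the limit but their mean does not; inactive = Under half of replicates reach the limit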;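 note: 0% = cytokine-treated negative control wells and 100% = positive control rescue; higher means more ATP so stronger rescue from cytokine killing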
Calb FLC: C. albicans growth modulation with fluconazole. C. albicans CaCi-2 (fluconazole-resistant clinical isolate) + fluconazole, Alamar Blue growth, 48 h. growth inhibition, % (no concentration beside the values). 0.57% of 300,000 active;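 active = growth inhibition above about 58% in most replicates, limit read from the data, passing the limit was not always enough; inconclusive = exactly half the replicates above a set limit; inactive = most replicates below a set limit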;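 note: all wells also contain fluconazole at 8 µg/ml as a sub-toxic cotreatment; 0% = median of DMSO wells and 100% = median of geldanamycin control wells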
CSC inhib: cancer stem cell inhibition | cancer stem cell-like cells viability, luminescence | inhibition, % at 7.5 µM | 1.1% of 300,000 active; in the data active = inhibition above about 75%; inconclusive = no clear call, values can overlap the other calls; tested in HMLE shEcad cells
T cruzi repl: T. cruzi replication inhibition. 1.4% of 300,000 active. T. cruzi beta-gal in NIH3T3, luminescence, 90 h. inhibition, % (concentration not given with the values);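 active = mean inhibition across valid replicates above about 55%, limit read from the data; inconclusive = mean below that limit but half or more replicates reach it; inactive = mean below it, under half of replicates reach it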;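 note: signal also drops with host cell toxicity which is not excluded here; 0% = plate median of DMSO wells and 100% = zero luminescence signal; higher percent means less beta-gal luminescence so fewer parasites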
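Material: NIH/3T3 host cells with β-galactosidase reporter T. cruzi; Input: 5,000 host fibroblasts per well; Medium: DMEM, 2% fetal bovine serum; Compound: 50 nL DMSO compound solution per well; Schedule: 3 h host attachment, then at least 90 h co-culture; Detection: luminescent β-galactosidase signal after 60 min lysis.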
Mdm2-MdmX conf: confirmation of human Mdm2/MdmX interaction inhibitors; shares compounds with Mdm2-MdmX inh; Mdm2-MdmX binding, luminescent assay; inhibition, % at 8 µM; 55% of 10,000 active; in the data active = inhibition above about 40%
Full FLuc ctr: inhibits full-length luciferase, flagging false Mdm2/MdmX hits. shares compounds with Mdm2-MdmX inh. SaOS-2 full-length luciferase counterscreen, luminescence. AID 504607. inhibition, % at 8 µM. 77% of 6,200 active;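 active = mean inhibition at 8 µM reaching about 37%, which flags the compound as non-specific, limit read from the data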;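 note: p53-null SaOS-2 cells with luciferase driven by a doxycycline-inducible promoter; compound on cells about two nights before reading with doxycycline added after day one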
Starred values were filed as active, the others as inactive; ? = inconclusive; . = no result given.

SMILES	Mdm2-MdmX inh	SKKanGAS inh	Beta apoptosis	Calb FLC	CSC inhib	T cruzi repl	Mdm2-MdmX conf	others
Cc1cc(C)n(C(=O)/C=C/c2cccs2)n1	-5.4	-0.2	3.9	1.0	4.5	-15.4	.
O=C(COC(=O)CCC(=O)c1cccs1)NCCc1ccccc1	26.0	.	-5.5	.	-8.4	.	.
N#CCOC(=O)c1c2c(nc3ccccc13)CCC2	3.7	-16.2	1.2	7.3	5.5	3.8	.
COc1ccccc1-c1oc2ccccc2c1C#CC1(N)CCCCC1	73.5*	.	6.9	.	130.2*	.	33.9
CCC(C)Sc1nc2c(cnn2-c2ccc(C)c(C)c2)c(=O)[nH]1 (stereo not drawn)	10.7	14.6	1.6	0.4	12.9	19.2	.
C=CCN=c1scc(-c2ccccc2)n1/N=C/c1ccccn1	79.1*	-6.2	24.2	40.0	40.4	-26.0	63.9*	Full FLuc ctr=42.2*
COc1ccc(NC(C)C(=O)Nc2cc(C(F)(F)F)ccc2N2CCOCC2)c(OC)c1 (stereo not drawn)	57.2*	-17.8	-4.0	?	10.8	19.0	20.8
CCOc1ccc(C(=O)COC(=O)Cc2n[nH]c(=O)c3ccccc23)cc1	56.6*	7.0	31.3	-4.1	56.2	1.4	75.4*	Full FLuc ctr=51.3*
CCn1c(SCC(=O)Nc2oc(-c3ccccc3)c(-c3ccccc3)c2C#N)nnc1-c1ccco1	17.9	?	-1.0	3.0	2.0	6.0	.
COC(=O)CCCC(=O)NC1CCCc2c1cnn2-c1ccc(F)cc1F (stereo not drawn)	0.0	-1.8	.	0.8	-6.4	-4.6	.
Cc1ccc(C)c(N2CCN(C(=O)c3ccc(Cn4c(=O)[nH]c5ccccc5c4=O)cc3)CC2)c1	90.9*	45.1	7.8	38.5	17.5	65.0*	51.9*	Full FLuc ctr=47.0*
Nc1ncnc2oc(-c3ccco3)c(-c3ccco3)c12	52.4*	-6.3	.	15.6	.	-10.1	22.6
CC1CCCN(Cc2c(O)ccc3c(=O)c(-c4nc5ccccc5s4)c(N)oc23)C1 (stereo not drawn)	70.1*	34.4	27.1	81.0*	30.9	42.5	43.3*	Full FLuc ctr=67.2*
Nc1nc(F)nc2c1ncn2[C@@H]1O[C@H](CO)[C@@H](O)[C@H]1O	98.6*	-7.7	94.3*	.	59.2	44.1	100.0*	Full FLuc ctr=2.8
COc1ccc(CCNC(=O)c2cc3c(=O)n4cccc(C)c4nc3n(CCCN3CCOCC3)c2=N)cc1	65.1*	-0.2	27.1	-4.2	11.0	34.5	16.8
COC(CNc1ccc([N+](=O)[O-])c(NCC(OC)OC)c1C#N)OC	-21.2	8.0	2.1	2.5	-22.7	-0.1	.
COc1ccc(N2CCN(S(=O)(=O)c3ccc(-c4cc(C)no4)s3)CC2)cc1	9.0	-1.7	-3.2	8.3	-9.6	0.3	.
CCN1CCN(CC(=O)N2c3ccccc3Sc3ccccc32)CC1	-27.3	-1.8	-11.2	-4.6	-11.5	2.1	.
N#Cc1c(-c2ccccc2)c(-c2ccccc2)nn(CC(=O)NNC(=O)Nc2ccc(Cl)c(Cl)c2)c1=O	62.7*	62.5*	6.9	42.5	105.4*	2.2	47.3*	Full FLuc ctr=35.9
O=C1OC(Nc2nc(-c3ccc(F)cc3)cs2)c2ccccc21 (stereo not drawn)	62.6*	0.0	21.3	-6.8	42.0	-7.6	23.0
Cc1ccc(C(=O)O/N=C(\N)c2ccccc2)c(Cl)c1	80.2*	-3.9	.	-1.2	-7.7	-16.1	58.4*	Full FLuc ctr=119.9*
COC(=O)COc1ccc(S(=O)(=O)Nc2ccc3c(c2)OCO3)cc1Cl	52.4*	1.6	-13.9	-4.0	8.1	3.4	29.2
CNc1nc2c(-c3ccc(Cl)cc3)nnn2c2ccccc12	60.6*	-7.6	16.9	-7.1	15.3	-34.9	42.2*	Full FLuc ctr=68.7*
O=C(NCCc1ccccc1)c1ccc2c(c1)OCCCO2	96.5*	2.3	3.5	-19.5	10.1	-4.0	93.9*	Full FLuc ctr=51.6*
CCN(CC)S(=O)(=O)c1cc([N+](=O)[O-])ccc1NNC(=O)Nc1ccc(Cl)c(Cl)c1	91.0*	48.5	113.2*	-6.5	-23.6	60.5*	93.0*	Full FLuc ctr=52.5*
SMILES	Mdm2-MdmX inh	SKKanGAS inh	Beta apoptosis	Calb FLC	CSC inhib	T cruzi repl	Mdm2-MdmX conf	others
CCOC(=O)c1c(/N=C/C2=C(O)CC(C)(C)CC2=O)sc2c1CCCC2	17.1	1.3	-5.2	-6.1	10.6	-4.9	.
Fc1ccc(NCc2n[nH]c(=S)n2Cc2ccccc2)cc1	-13.7	1.2	1.7	0.5	7.8	-3.1	.
COCCNC(=O)C(c1c[nH]c2ccccc12)N(C(=O)c1snc(C(N)=O)c1N)c1cccc(OC)c1 (stereo not drawn)	6.3	16.7	1.7	1.8	-12.7	-8.4	.
CC(=O)Nc1ccc(S(=O)(=O)N2CCC(c3nc4ccc(C)cc4[nH]3)CC2)cc1	34.4	-2.3	.	4.5	12.6	5.2	.
Cn1cnnc1SCC(=O)Nc1ccc(F)cc1	4.8	5.3	-5.7	2.2	1.4	-7.7	.
CCOC(=O)C(Cc1c[nH]c2ccccc12)NC(=O)c1ccccc1Br (stereo not drawn)	-5.9	-1.8	-10.2	-0.7	-11.1	-8.0	.
CCOc1cc(Br)c(Br)c(C=Nc2ccc(NC(C)=O)cc2)c1O	67.9*	-1.7	-3.5	2.2	-0.7	-9.3	76.4*	Full FLuc ctr=33.1
COCCn1c(=NC(=O)CCS(=O)(=O)c2ccccc2)sc2ccccc21	-2.9	15.6	-1.4	-0.8	-1.7	5.2	.
COC(=O)c1ccc(NC(=S)NC(=O)c2c(-c3ccccc3)noc2C)cc1	-6.4	-4.2	-9.5	25.9	-15.7	-3.5	.
CCN(CC)S(=O)(=O)c1ccc(OC)c(NC(=O)c2cc3c(=O)n4ccccc4nc3s2)c1	55.4*	-12.8	5.6	4.7	-3.5	-17.5	7.2
Cc1cccc(/C=C/c2onc(C)c2[N+](=O)[O-])n1	100.0*	-5.4	-7.2	-7.5	51.5	31.5	71.3*	Full FLuc ctr=22.3
COc1ccc(NC(=O)Nc2ccc3c(c2)N(C)C(=O)CS3)cc1Cl	59.4*	18.1	.	2.2	16.7	14.4	42.5*	Full FLuc ctr=52.9*
CCc1nn(CC(=O)NCCCN2CCOCC2)c(=O)c2cc3cc(F)ccc3n12	-5.8	0.9	0.0	-0.9	4.5	-3.8	.
O=C1c2ccccc2NC(c2ccccc2)N1Cc1ccccc1 (stereo not drawn)	7.1	1.7	-1.0	-7.9	3.7	18.0	.
Cc1cc(C)c2nc(Cl)c(CN(Cc3ccco3)C(=O)Nc3ccccc3C)cc2c1	63.1*	11.2	11.2	2.3	52.7	24.5	53.0*	Full FLuc ctr=98.3*
